In ChEMBL document CHEMBL3596176, “Geleganidines A-C, Unusual Monoterpenoid Indole Alkaloids from Gelsemium elegans” (J Nat Prod, 2015) one finds IC50 data, which are given here for seven compounds.

Each structure is given as a SMILES string.

One assay relates to MCF7. Put plainly: Cytotoxicity against human MCF7 cells assessed as inhibition of cell growth after 72 hrs by MTT assay. As to conditions: MCF7, 72 h. The class given is functional, cell-based. An outline of the steps: (§1)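 Cells kept in RPMI 1640 plus 10% FBS at 37 °C in humidified 5% CO2. Seeded for 24 h, then exposed to a range of compound concentrations for 72 h. MTT (5 mg/mL solution) added, followed by 4 h incubation. Medium removed and formazan dissolved in DMSO; absorbance at 570 nm. IC50 taken from dose-response curves, reported as mean ± SD.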

Assay [1] in a line: Cytotoxicity against rat PC12 cells assessed as inhibition of cell growth after 72 hrs by MTT assay. As to conditions: PC-12, 72 h. The class given is functional, cell-based. An outline of the steps: as §1
(Formazan colour is commonly taken as a measure of viable cells.)

The IC50 is the concentration at which inhibition is half-maximal. Regarding `C/C=C1\CN(C(=O)N2C/C(=C\C)[C@@H]3C[C@H]4OC[C@@H]3[C@@H]2C[C@@]42C(=O)N(OC)c3cc(OC)ccc32)[C@H]2C[C@@]3(C(=O)N(OC)c4ccccc43)[C@H]3C[C@@H]1[C@@H]2CO3`, the results for the IC50 (with MCF7; in assay [1]) were more than 50 µM and 16.1 µM, respectively.
In the case of `C/C=C1\CN[C@H]2C[C@@]3(C(=O)N(OC)c4ccccc43)[C@H]3C[C@@H]1[C@@H]2CO3`, the IC50 (in the assay on MCF7; in assay [1]) was more than 50 µM throughout.
With `C/C=C1\CN[C@H]2C[C@@]3(C(=O)N(OC)c4cc(OC)ccc43)[C@H]3C[C@@H]1[C@@H]2CO3`, the IC50 (in the assay on MCF7; in assay [1]) was more than 50 µM each time.
On to `C/C=C1\CN2C(=O)[C@]3(c4ccc(OC)cc4NOC)C[C@H]2[C@H]2CO[C@@H]3C[C@@H]12`, for which the IC50 (in the assay with MCF7; in assay [1]) was more than 50 µM each time.
Consider `C/C=C1\CN2C(=O)[C@]3(c4ccc(OC)cc4/N=N/c4cc(OC)ccc4[C@@]45C[C@H]6[C@H]7CO[C@@H]4C[C@H]7/C(=C/C)CN6C5=O)C[C@H]2[C@H]2CO[C@@H]3C[C@@H]12`, for which the IC50 in the assay on MCF7 is 38.4 µM; in assay [1] it was more than 50 µM.
In the same order, the values of `C/C=C1\CN(C=O)[C@H]2C[C@@]3(C(=O)N(OC)c4cc(OC)ccc43)[C@H]3C[C@@H]1[C@@H]2CO3` are more than 50 µM and more than 50 µM.
For `C/C=C1\CN2C(=O)[C@]3(c4ccc(OC)cc4N)C[C@H]2[C@H]2CO[C@@H]3C[C@@H]12` the same measures were more than 50 µM and more than 50 µM.
